These results are taken from ChEMBL document CHEMBL3875214, “Quercetin-glutamic acid conjugate with a non-hydrolysable linker; a novel scaffold for multidrug resistance reversal agents through inhibition of P-glycoprotein” (Bioorg Med Chem, 2017).

SMILES strings stand for the structures. Activity calls are given as the source filed them. The rule behind the calls is not given here.

Data set [1] in a line: Stability in human MES-SA cells assessed as reduction in quercetin release up to 100 uM by HPLC analysis. In kind it is ADME, cell-based. An outline of the steps: (§1)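 MES-SA or MES-SA/Dx5 cells were incubated with compound for up to 48 h (0, 24, 48 h). Cell lysates were analysed by HPLC for intact compound and for released quercetin, and half-lives were derived from these measurements.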

For data set [2], the species on record is Homo sapiens. Kind of data set: Inhibition of P-gp in human MES-SA/Dx5 cells assessed as potentiation of doxorubicin-induced cytotoxicity by measuring fold reduction in doxorubicin EC50 at 5 uM after 72 hrs by MTT assay relative to untreated control. In kind it is cell-based. The method, boiled down: (§2)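 MES-SA/Dx5 cells were seeded at 5×10^3 per well in complete RPMI-1640 and left 24 h at 37 °C, 5% CO2. Anticancer drug was added at 0.0001–100 µM final, with or without modulator at 5 µM (1% DMSO), for 72 h. Viability was read by MTT at 570 nm and survival % was blank-corrected against 1% DMSO controls. IC50s came from survival curves. Fold reversal = IC50 untreated / IC50 with modulator. Three independent experiments were run, reported as mean ± SD.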

Data set [3] can be described thus: Inhibition of P-gp in human MES-SA/Dx5 cells assessed as potentiation of doxorubicin-induced cytotoxicity by measuring compound concentration required for reduction of doxorubicin IC50 by half after 72 hrs by MTT assay. In kind it is cell-based. To be noted: MES-SA/Dx5, 72 h.
Data set [4] can be described thus: Antioxidant activity assessed as DPPH radical scavenging activity. In kind it is functional.
Data set [5] in a line: Stability in P-gp over-expressing human MES-SA/Dx5 cells assessed as reduction in quercetin release up to 100 uM by HPLC analysis. In kind it is ADME, cell-based. The method, boiled down:
as §1

A short description of data set [6]: Half life in human MES-SA cells up to 100 uM by HPLC analysis. In kind it is ADME, cell-based. An outline of the steps: as §1
A short description of data set [7]: Inhibition of P-gp in human MES-SA/Dx5 cells assessed as potentiation of paclitaxel-induced cytotoxicity by measuring compound concentration required for reduction of paclitaxel IC50 by half after 72 hrs by MTT assay. In kind it is cell-based. The conditions noted are these: MES-SA/Dx5, 72 h.
The species entered for data set [8] is Homo sapiens. Kind of data set: Inhibition of P-gp in human MES-SA/Dx5 cells assessed as potentiation of vinblastine-induced cytotoxicity by measuring fold reduction in vinblastine EC50 at 5 uM after 72 hrs by MTT assay relative to untreated control. In kind it is cell-based. An outline of the steps:
as §2

The species named for data set [9] is Homo sapiens. Nature of the data set: Inhibition of P-gp in human MES-SA/Dx5 cells assessed as potentiation of paclitaxel-induced cytotoxicity by measuring fold reduction in paclitaxel EC50 at 5 uM after 72 hrs by MTT assay relative to untreated control. In kind it is cell-based. An outline of the steps:
as §2

The species named for data set [10] is Homo sapiens. Nature of the data set: Activity at human P-gp expressed in membranes assessed as stimulation of P-gp ATPase activity at 100 uM after 40 mins in presence of MgATP by […] relative to control. An outline of the steps:
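Human Pgp membrane, 25 µg, incubated at 37 °C with compound at 100 µM, alongside Na3VO4 (100 µM) and 0.1% DMSO solvent controls. Reaction was started with 5 mM MgATP and run 40 min at 37 °C. Leftover ATP was read as luciferase luminescence after 20 min at room temperature. Activity was taken as the luminescence drop relative to the Na3VO4 sample.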

A short description of data set [11]: Inhibition of P-gp in human MES-SA/Dx5 cells assessed as potentiation of vinblastine-induced cytotoxicity by measuring compound concentration required for reduction of vinblastine IC50 by half after 72 hrs by MTT assay. In kind it is cell-based. The conditions noted are these: MES-SA/Dx5, 72 h.
Data set [12] is described as follows: Inhibition of P-gp in human MES-SA/Dx5 cells assessed as potentiation of actinomycin D-induced cytotoxicity by measuring compound concentration required for reduction of actinomycin D IC50 by half after 72 hrs by MTT assay. In kind it is cell-based. To be noted: MES-SA/Dx5, 72 h.
Data set [13] can be described thus: Half life in P-gp over-expressing human MES-SA/Dx5 cells up to 100 uM by HPLC analysis. In kind it is ADME, cell-based. The method, boiled down:
as §1

For data set [14], the species on record is Homo sapiens. Kind of data set: Inhibition of P-gp in human MES-SA/Dx5 cells assessed as potentiation of actinomycin D-induced cytotoxicity by measuring fold reduction in actinomycin D EC50 at 5 uM after 72 hrs by MTT assay relative to untreated control. In kind it is cell-based. An outline of the steps: as §2
The species named for data set [15] is Homo sapiens. Nature of the data set: Inhibition of P-gp in human MES-SA/Dx5 cells assessed as increase in doxorubicin accumulation at 5 uM after 30 mins by flow cytometry relative to control. In kind it is cell-based.

For `O=C(O)CC[C@H](NCCOc1cc(O)c2c(=O)c(O)c(-c3ccc(O)c(O)c3)oc2c1)C(=O)O`, the Stability entry in data set [1] and in data set [5] was “Stable” throughout. For the same compound, the fold change (FC) is 22.3 in the data set listed under Homo sapiens [2]; 16.2 in the data set listed under Homo sapiens [8]; 17.3 in the data set listed under Homo sapiens [9]; 2.8 in the data set filed under Homo sapiens [10]; 20.5 in the data set filed under Homo sapiens [14]; 2.1 in the data set listed under Homo sapiens [15]. The EC50 was determined as 2800 nM in data set [3], 2500 nM in data set [7], 2400 nM in data set [11] and 2700 nM in data set [12]. For the same compound, in data set [4], the result was Active. Moreover, the half-life in data set [6] and in data set [13] was 56 h each time.

Regarding `O=C(O)CC[C@H](NC(=O)COc1cc(O)c2c(=O)c(O)c(-c3ccc(O)c(O)c3)oc2c1)C(=O)O`, the Stability entry in [1] and in [5] was “Stable” in each case. Besides, the fold change (FC) in the data set listed under Homo sapiens [2] worked out at 25.6; in the data set filed under Homo sapiens [8], 26; in the data set filed under Homo sapiens [9], 34.6; in the data set filed under Homo sapiens [10], 3.1; in the data set filed under Homo sapiens [14] it was 48.4; in the data set listed under Homo sapiens [15], 2.3. In addition, the EC50 was determined as 2200 nM in data set [3], 2100 nM in data set [7], 2500 nM in [11] and 2300 nM in data set [12]. Besides, the result in data set [4] was Active. For the same compound, the half-life in data set [6] and in [13] was 30 h in each case.

For `O=c1c(O)c(-c2ccc(O)c(O)c2)oc2cc(O)cc(O)c12`, the fold change (FC) in the data set listed under Homo sapiens [2] is 1.94; in the data set filed under Homo sapiens [8], 2.75; in the data set filed under Homo sapiens [9], 2.48; in the data set filed under Homo sapiens [14], 3.06. Further, the outcome in data set [4] was Active.
